Data taken from article PMC4651821 (Clinical & experimental metastasis, 2015).
Read-outs that look alike come from different tables or passages of the source.

Key:
pFAK [Y397] [1] = target: T1, pFAK [Y397] (Mus musculus, UniProt P34152); test: pFAK [Y397] immunohistochemistry in RIP-Tag2 liver and tumors; assay type: in vivo; conditions: 2 h after one 20-mg/kg dose
[2] = tested on: liver metastases of pancreatic neuroendocrine tumors; test: Liver metastasis in RIP-Tag2 mice; assay type: in vivo, mouse
Summary of the method: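 RIP-Tag2 transgenic mice (C57BL/6 background) were treated for 3 weeks from age 14 weeks with vehicle (20 % Trappsol daily), test compound 20 mg/kg daily, anti-VEGFR-2 antibody DC101 1 mg ip twice weekly, or both. At 17 weeks, visible liver metastases were scored at autopsy. Micrometastases (≥2 adjacent SV40 T-antigen-positive cells) were counted and sized in two 80-μm liver sections per mouse; n = 19–24 per group.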

pFAK [Y397] [3] = target: T2, pFAK [Y397] (Homo sapiens, UniProt Q05397); test: PK/PD of pFAK [Y397] inhibition in xenograft tumors; assay type: in vivo, mouse
T2 sequence (Q05397 whole entry): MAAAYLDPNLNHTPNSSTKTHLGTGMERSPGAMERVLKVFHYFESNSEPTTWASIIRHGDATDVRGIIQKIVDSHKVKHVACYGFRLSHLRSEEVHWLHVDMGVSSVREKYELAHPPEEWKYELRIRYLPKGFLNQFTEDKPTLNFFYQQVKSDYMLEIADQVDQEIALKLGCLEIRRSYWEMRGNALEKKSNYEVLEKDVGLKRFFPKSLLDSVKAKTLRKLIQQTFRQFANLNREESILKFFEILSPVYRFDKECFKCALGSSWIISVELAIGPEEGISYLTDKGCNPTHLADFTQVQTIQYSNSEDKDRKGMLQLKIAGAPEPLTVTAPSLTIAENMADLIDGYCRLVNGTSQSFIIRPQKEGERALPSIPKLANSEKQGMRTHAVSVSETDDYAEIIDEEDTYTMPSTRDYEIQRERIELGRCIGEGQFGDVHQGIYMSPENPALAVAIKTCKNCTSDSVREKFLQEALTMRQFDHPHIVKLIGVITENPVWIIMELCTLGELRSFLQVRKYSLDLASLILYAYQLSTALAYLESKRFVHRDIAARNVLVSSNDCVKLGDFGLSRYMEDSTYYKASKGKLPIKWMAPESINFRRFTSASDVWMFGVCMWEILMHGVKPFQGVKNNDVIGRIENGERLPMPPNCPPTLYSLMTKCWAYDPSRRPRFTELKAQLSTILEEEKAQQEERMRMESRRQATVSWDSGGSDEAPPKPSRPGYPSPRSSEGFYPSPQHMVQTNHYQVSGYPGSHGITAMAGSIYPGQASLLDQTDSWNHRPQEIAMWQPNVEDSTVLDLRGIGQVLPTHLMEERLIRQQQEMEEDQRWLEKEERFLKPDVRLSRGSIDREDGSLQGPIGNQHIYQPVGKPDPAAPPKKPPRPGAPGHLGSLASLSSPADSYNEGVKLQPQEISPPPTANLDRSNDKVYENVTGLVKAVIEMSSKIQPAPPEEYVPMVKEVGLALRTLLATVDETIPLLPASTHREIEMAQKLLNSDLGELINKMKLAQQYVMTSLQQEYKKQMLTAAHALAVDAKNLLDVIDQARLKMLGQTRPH
Summary of the method: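 TOV21G cells were implanted subcutaneously in athymic nude mice and grown to a standardized size. Mice got a single gavage dose of test compound (40–120 mg/kg in 20 % Trappsol) or vehicle. From 2 to 24 h later, tumor pFAK [Y397] was measured by ELISA alongside plasma drug levels. Time points were 4, 8 and 24 h after 80 or 120 mg/kg.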

pFAK [Y861] = pFAK [Y861] (Mus musculus, UniProt P34152); test: pFAK [Y861] immunohistochemistry in RIP-Tag2 liver and tumors; assay type: in vivo; conditions: for reduction of pFAK [Y861] staining in liver sinusoids: RIP-Tag2 mice
Chain of pFAK [Y861] (P34152 whole entry, the tested form may be a part): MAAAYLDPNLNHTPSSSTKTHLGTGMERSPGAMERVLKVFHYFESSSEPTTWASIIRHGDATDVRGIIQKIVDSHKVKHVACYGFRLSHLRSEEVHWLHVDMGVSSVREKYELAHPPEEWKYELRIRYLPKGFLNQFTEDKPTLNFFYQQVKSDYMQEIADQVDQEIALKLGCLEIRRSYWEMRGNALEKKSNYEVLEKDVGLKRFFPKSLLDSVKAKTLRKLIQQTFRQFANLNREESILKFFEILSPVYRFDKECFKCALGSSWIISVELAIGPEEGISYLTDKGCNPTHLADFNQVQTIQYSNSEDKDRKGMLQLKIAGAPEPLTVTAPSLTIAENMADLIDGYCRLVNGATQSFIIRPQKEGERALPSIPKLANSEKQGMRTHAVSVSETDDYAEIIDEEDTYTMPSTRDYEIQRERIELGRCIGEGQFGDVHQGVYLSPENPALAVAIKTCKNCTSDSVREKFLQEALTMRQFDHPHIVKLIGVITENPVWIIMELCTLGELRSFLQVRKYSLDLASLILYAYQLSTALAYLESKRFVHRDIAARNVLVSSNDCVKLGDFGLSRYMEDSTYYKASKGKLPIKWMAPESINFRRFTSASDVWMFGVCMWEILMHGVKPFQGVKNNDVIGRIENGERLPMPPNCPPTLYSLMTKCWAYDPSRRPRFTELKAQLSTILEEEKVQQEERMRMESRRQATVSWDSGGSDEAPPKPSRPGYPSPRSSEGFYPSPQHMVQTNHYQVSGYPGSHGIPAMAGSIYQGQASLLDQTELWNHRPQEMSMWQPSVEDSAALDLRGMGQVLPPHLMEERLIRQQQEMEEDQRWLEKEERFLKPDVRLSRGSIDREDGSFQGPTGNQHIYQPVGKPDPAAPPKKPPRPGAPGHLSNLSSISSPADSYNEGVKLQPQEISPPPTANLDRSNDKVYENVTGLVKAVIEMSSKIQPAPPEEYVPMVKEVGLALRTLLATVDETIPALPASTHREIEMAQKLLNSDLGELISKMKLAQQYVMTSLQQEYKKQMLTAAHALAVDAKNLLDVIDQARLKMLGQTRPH
Summary of the method: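 RIP-Tag2 mice got one 20 mg/kg dose of test compound or 20 % Trappsol. pFAK [Y861] immunofluorescence was examined in liver sinusoids and tumors at 6 time points from 1 to 24 h (n = 4 mice per time point). Tissues were perfusion-fixed with 1 % PFA and frozen sections were stained; the time course gave a tissue half-life of inhibition.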

IGROV1 cells [4] = test: Apoptosis, caspase 3/7 activity; assay type: cell-based, human; conditions: read-out: EC50 promotion of apoptosis, 3-D culture
SRC = SRC (Homo sapiens, UniProt P12931); test: Cell-based kinase assay in cell lysates
Chain of SRC (P12931 whole entry): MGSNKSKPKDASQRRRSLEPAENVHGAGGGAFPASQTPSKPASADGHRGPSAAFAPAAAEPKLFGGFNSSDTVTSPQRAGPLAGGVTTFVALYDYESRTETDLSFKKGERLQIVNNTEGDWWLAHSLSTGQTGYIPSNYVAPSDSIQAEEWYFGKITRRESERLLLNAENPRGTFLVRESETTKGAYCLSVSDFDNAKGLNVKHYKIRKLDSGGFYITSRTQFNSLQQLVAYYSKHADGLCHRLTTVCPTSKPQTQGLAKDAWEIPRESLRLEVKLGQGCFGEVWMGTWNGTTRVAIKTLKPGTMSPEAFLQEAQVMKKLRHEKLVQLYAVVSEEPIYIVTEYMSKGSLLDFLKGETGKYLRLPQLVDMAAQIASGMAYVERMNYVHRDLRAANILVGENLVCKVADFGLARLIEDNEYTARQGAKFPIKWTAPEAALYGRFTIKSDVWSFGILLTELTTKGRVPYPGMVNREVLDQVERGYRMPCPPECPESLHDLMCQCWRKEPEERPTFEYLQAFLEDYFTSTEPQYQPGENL

TOV21G cells [5] = test: Apoptosis, caspase 3/7 activity; assay type: cell-based, human; conditions: read-out: EC50 promotion of apoptosis, 3-D culture
IGROV1 cells [6] = conditions: read-out: EC50 inhibition of proliferation, 3-D culture, 7 days
Aurora kinase A = Aurora kinase A (Homo sapiens, UniProt O14965)
Chain of Aurora kinase A (O14965 whole entry): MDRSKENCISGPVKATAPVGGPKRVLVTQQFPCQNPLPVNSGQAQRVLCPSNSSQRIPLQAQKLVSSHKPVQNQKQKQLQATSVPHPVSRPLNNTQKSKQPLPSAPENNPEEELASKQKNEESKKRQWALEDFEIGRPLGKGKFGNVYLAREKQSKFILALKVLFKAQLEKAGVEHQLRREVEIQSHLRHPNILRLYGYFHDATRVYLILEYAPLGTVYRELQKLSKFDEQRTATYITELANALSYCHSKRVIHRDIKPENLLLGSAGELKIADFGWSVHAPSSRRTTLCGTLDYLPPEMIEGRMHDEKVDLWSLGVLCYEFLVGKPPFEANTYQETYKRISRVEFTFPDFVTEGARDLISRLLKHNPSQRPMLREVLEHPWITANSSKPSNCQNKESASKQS

TOV21G cells [7] = conditions: read-out: EC50 inhibition of proliferation, 3-D culture, 7 days
MDA-MB-361 breast tumors = test: Tumor growth inhibition, MDA-MB-361 xenografts in mice; assay type: in vivo, mouse
Summary of the method: (§1)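 TOV21G or MDA-MB-361 cells were implanted subcutaneously in athymic nude mice and grown to a standardized size (n = 8 per group). Test compound was given daily by gavage at 20–120 mg/kg for 3 weeks. Tumor size was measured and body weight recorded during treatment.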

KDR = KDR (Homo sapiens, UniProt P35968)
FAK [8] = target: FAK (Rattus norvegicus, UniProt O35346); test: Cellular mechanistic FAK inhibition, RMC cell lysates; assay type: cell-based; conditions: read-out: OXA-11 IC50 (nM) for FAK, RMC kidney mesangial cells
Aurora kinase B = Aurora kinase B (Homo sapiens, UniProt Q96GD4)
Chain of Aurora kinase B (Q96GD4 whole entry): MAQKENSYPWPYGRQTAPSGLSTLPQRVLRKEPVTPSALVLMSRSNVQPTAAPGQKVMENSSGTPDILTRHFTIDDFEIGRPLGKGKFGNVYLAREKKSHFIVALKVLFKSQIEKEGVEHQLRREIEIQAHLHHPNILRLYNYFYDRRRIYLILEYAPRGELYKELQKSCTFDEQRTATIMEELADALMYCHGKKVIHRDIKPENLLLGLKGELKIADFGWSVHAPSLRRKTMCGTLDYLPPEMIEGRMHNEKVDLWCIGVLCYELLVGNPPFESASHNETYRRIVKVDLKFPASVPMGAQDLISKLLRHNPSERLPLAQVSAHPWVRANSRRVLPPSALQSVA

[9] = tested on: eight human tumor cell lines; conditions: read-out: EC50 inhibition of proliferation in 3-D culture
pFAK [Y397] [10] = target: T2, pFAK [Y397]; test: pFAK [Y397] sandwich ELISA in IGROV1 cells; assay type: cell-based; conditions: read-out: IC50 of pFAK [Y397] inhibition; IGROV1 ovarian cancer cells in vitro
TOV21G tumors [11] = test: Tumor growth inhibition, TOV21G xenografts in nude mice; assay type: in vivo, mouse
Summary of the method: as §1

FAK [12] = target: T3, FAK (Homo sapiens, UniProt Q05397); test: Cell-based kinase assay in cell lysates
T3 sequence (Q05397 whole entry): as the sequence (Q05397 whole entry) above

[13] = Tolerability / maximum tolerated dose in RIP-Tag2 mice; assay type: in vivo
[14] = Tolerability in xenograft-bearing athymic nude mice; assay type: in vivo, mouse; conditions: 20–120 mg/kg daily for 3 weeks
Summary of the method: as §1

FAK [15] = target: T3, FAK; test: Cellular mechanistic FAK inhibition, MDA-MB-361 cell lysates; assay type: cell-based; conditions: read-out: OXA-11 IC50 (nM) for FAK, MDA-MB-361 breast adenocarcinoma metastasis cells
pFAK [Y397] [16] = target: T1, pFAK [Y397]; test: pFAK [Y397] ELISA in RIP-Tag2 tumors; assay type: in vivo; conditions: 4 h after a single 40-mg/kg dose
Summary of the method: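 14-week-old RIP-Tag2 mice received no treatment, one 40 mg/kg dose of test compound, or 20 % Trappsol, 4 or 8 h before sampling. Mice were perfused with PBS, and tumors were removed and frozen. Total FAK and pFAK [Y397] were measured by ELISA, with pancreas of RIP-Tag2-negative littermates as control; n = 4–12 per group.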

FAK [17] = test: Cellular mechanistic FAK inhibition, MDCK cell lysates; assay type: cell-based; conditions: read-out: OXA-11 IC50 (nM) for FAK, Dog, MDCK kidney epithelial cells
FAK [18] = target: FAK (Mus musculus, UniProt P34152); test: Cellular mechanistic FAK inhibition, 4T1 cell lysates; assay type: cell-based; conditions: read-out: OXA-11 IC50 (nM) for FAK, 4T1 mammary carcinoma cells
Chain of FAK (Mus musculus, UniProt P34152) (P34152 whole entry): as the sequence (P34152 whole entry, the tested form may be a part) above

FAK [19] = test: Cellular mechanistic FAK inhibition, CMMT cell lysates; assay type: cell-based; conditions: read-out: OXA-11 IC50 (nM) for FAK, Monkey, CMMT mammary gland epithelial cells
PYK2 = PYK2 (Homo sapiens, UniProt Q14289); test: Cell-based kinase assay in cell lysates
FAK [20] = target: T3, FAK; test: Kinase Profiling System with ADP-Glo Kinase Assay, 192 kinases; assay type: biochemical; conditions: OXA-11 concentration of 100 nM
Insulin receptor = Insulin receptor (Homo sapiens, UniProt P06213); test: Cell-based kinase assay in cell lysates
Chain of Insulin receptor (P06213 763-1382 limits assumed): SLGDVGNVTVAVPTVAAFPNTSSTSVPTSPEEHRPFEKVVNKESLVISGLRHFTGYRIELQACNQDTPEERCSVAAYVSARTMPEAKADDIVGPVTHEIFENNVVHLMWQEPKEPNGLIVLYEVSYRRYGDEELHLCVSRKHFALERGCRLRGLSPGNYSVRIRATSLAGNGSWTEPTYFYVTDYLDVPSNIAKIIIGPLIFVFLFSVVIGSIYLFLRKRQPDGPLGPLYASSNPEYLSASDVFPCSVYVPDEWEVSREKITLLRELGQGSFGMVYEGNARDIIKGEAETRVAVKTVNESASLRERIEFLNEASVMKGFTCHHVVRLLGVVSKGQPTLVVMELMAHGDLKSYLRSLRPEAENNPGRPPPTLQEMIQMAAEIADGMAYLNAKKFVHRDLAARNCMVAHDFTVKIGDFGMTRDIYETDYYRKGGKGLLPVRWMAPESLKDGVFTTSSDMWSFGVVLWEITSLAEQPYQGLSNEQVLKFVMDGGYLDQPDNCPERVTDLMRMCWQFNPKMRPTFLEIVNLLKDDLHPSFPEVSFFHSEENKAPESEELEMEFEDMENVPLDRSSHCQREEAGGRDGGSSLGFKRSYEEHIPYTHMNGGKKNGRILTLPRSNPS
Chain of Insulin receptor (P06213 28-758 partner limits assumed): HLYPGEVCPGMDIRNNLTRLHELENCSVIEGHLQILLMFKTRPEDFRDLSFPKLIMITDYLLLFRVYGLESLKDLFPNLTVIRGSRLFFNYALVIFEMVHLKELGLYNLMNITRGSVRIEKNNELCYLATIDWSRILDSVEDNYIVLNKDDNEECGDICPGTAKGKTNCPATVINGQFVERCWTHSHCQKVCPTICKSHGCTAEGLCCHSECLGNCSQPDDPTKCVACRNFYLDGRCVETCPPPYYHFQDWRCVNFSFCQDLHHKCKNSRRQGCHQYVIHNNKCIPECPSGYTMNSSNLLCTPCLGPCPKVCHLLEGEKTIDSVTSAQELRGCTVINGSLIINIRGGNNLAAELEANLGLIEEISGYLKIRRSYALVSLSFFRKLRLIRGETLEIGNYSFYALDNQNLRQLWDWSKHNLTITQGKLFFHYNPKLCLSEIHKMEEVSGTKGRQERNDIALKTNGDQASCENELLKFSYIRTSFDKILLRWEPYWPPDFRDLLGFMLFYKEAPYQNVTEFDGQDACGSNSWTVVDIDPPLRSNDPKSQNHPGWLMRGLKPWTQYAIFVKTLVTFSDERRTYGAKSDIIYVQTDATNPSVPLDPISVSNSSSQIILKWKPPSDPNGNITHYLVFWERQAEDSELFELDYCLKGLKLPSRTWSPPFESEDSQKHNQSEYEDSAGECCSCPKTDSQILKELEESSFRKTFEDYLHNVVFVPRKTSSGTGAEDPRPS

FAK [21] = target: T3, FAK; test: FAK Omnia Kinase Assay; conditions: read-out: biochemical IC50 for FAK inhibition
Summary of the method: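 GST-tagged full-length FAK phosphorylated a sulfonamido-oxine (SOX)-containing peptide substrate, read by chelation-enhanced fluorescence (Omnia). Test compound was run as an 11-point threefold serial dilution at final 0.17–10,000 nM or 0.12–7250 nM, in triplicate. IC50 was derived from the curves.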

TOV21G tumors [22] = test: OXA-11 with cisplatin in TOV21G tumors in nude mice; assay type: in vivo; conditions: cisplatin given alone, 5 mg/kg
[23] = TOV21G xenografts, 120 mg/kg daily
[24] = cellular mechanistic IC50, TOV21G cells

T1 sequence (P34152 whole entry): as the sequence (P34152 whole entry, the tested form may be a part) above

CCOP(=O)(Cc1ccc(Nc2ncc(C(F)(F)F)c(Nc3ccc([C@H]4CC[C@H](N5CCN(C)CC5)CC4)c4c3C(=O)N(C)C4)n2)c(OC)c1)OCC [OXA-11, diethyl (3-methoxy-4-{ [4-({2-methyl-7-[trans-4-(4-methylpiperazin-1-yl)cyclo-hexyl]-3-oxo-2,3-dihydro-1H-isoindol-4-yl}amino)-5-(tri-fluoromethyl)pyrimidin-2-yl]amino}benzyl) phosphonate]
staining for pFAK [Y397] in RIP-Tag2 tumors (pFAK [Y397] [1]): reduced to nearly undetectable levels
pFAK [Y397] immunofluorescence in liver sinusoids, less than baseline (pFAK [Y397] [1]; RIP-Tag2 mice): 86%
mice with liver metastases visible at autopsy ([2]; 17-week old RIP-Tag2 mice after treatment for 3 weeks): 10%
size of liver micrometastases ([2]; RIP-Tag2 mice, 3 weeks treatment): about the same as in the vehicle group
reduction of pFAK [Y397] at 24 h (pFAK [Y397] [3]; TOV21G tumors, single dose 80 or 120 mg/kg, plasma levels back to baseline): approximately 25%
suppression of pFAK [Y397] (pFAK [Y397] [3]; [23]): 61%
EC50 (pFAK [Y397] [3]; read-out: pharmacodynamic EC50 of pFAK [Y397] inhibition, total OXA-11, TOV21G tumors in mice, 4, 8 and 24 h): 102 nM
staining for pFAK [Y861] in RIP-Tag2 tumors (pFAK [Y861]; 2 h after one 20-mg/kg dose): reduced to nearly undetectable levels
tissue half-life of OXA-11 inhibition of pFAK [Y861] (pFAK [Y861]; RIP-Tag2 liver sinusoids, single dose 20 mg/kg): about 4 h
reduction of pFAK [Y861] staining in liver sinusoids (pFAK [Y861]; 1 h after single dose 20 mg/kg): 79%
reduction of pFAK [Y861] staining in liver sinusoids (pFAK [Y861]; 4 h after single dose 20 mg/kg): 57%
reduction of pFAK [Y861] staining in liver sinusoids (pFAK [Y861]; 6 h after single dose 20 mg/kg): 35%
EC50 (IGROV1 cells [4]): 0.5 nM
Fold selectivity for FAK over SRC (SRC; cell lysates): >1000×
selectivity for FAK over SRC (SRC; [24]): > 1000 fold
IC50 (SRC; read-out: OXA-11 IC50 (nM), SRC, cellular mechanistic, cell lysates): > 10000 nM
EC50 (TOV21G cells [5]): 31 nM
EC50 (IGROV1 cells [6]): 0.3 nM
Fold selectivity for FAK over Aurora kinase A (Aurora kinase A; cell lysates): >1000×
selectivity for FAK over aurora kinase A (AURKA) (Aurora kinase A; [24]): > 1000 fold
IC50 (Aurora kinase A; read-out: OXA-11 IC50 (nM), Aurora kinase A, cellular mechanistic, cell lysates): > 10000 nM
EC50 (TOV21G cells [7]): 9 nM
inhibition of MDA-MB-361 tumor growth over 3 weeks (MDA-MB-361 breast tumors; higher daily dose (120 mg/kg)): 95%
inhibition of MDA-MB-361 tumor growth over 3 weeks (MDA-MB-361 breast tumors; lower daily dose (40 mg/kg)): 60%
Fold selectivity for FAK over KDR (KDR; cell lysates): >1000×
selectivity for FAK over KDR (VEGFR-2, FLK1) (KDR; [24]): > 1000 fold
IC50 (KDR; read-out: OXA-11 IC50 (nM), KDR, cellular mechanistic, cell lysates): > 10000 nM
IC50 (FAK [8]): 18 nM
Fold selectivity for FAK over Aurora kinase B (Aurora kinase B; cell lysates): >1000×
selectivity for FAK over aurora kinase B (AURKB) (Aurora kinase B; [24]): > 1000 fold
IC50 (Aurora kinase B; read-out: OXA-11 IC50 (nM), Aurora kinase B, cellular mechanistic, cell lysates): > 10000 nM
EC50 ([9]; TOV21G, OVCAR3, OVCAR5 and IGROV1 cells (high baseline pFAK [Y397])): 0.3 to 14.5 nM
EC50 ([9]; four other cell lines with lower baseline pFAK [Y397]): > 100 nM
IC50 (pFAK [Y397] [10]): 0.8 nM
inhibition of tumor growth (TOV21G tumors [11]; [23]): 77%
reduction in size of TOV21G tumors (TOV21G tumors [11]; nude mice, 20–120 mg/kg daily for 3 weeks): 22–67%
Fold selectivity for FAK (FAK) (FAK [12]): 1×
tolerability ([13]; 40 or 60 mg/kg daily for at least 3 weeks): well tolerated
maximum tolerated dose ([13]; OXA-11 given with DC101): 20 mg/kg
tolerable dosing ([13]; daily): 20 to 60 mg/kg
dose-limiting toxicity [14]: No dose-limiting toxicity
IC50 (FAK [15]): 20 nM
pFAK [Y397] activity in RIP-Tag2 tumors (pFAK [Y397] [16]): significantly reduced
IC50 (FAK [17]): 32 nM
IC50 (FAK [18]): 8 nM
IC50 (FAK [19]): 84 nM
Fold selectivity for FAK over PYK2 (PYK2; cell lysates): 8×
selectivity for FAK over PYK2 (PYK2; [24]): eightfold
IC50 (PYK2; read-out: OXA-11 IC50 (nM), PYK2, cellular mechanistic, cell lysates): 80 nM
inhibition of kinase in biochemical specificity screening (FAK [20]): more than 50%
Fold selectivity for FAK over Insulin receptor (Insulin receptor; cell lysates): >1000×
selectivity for FAK over insulin receptor (IR, INSR) (Insulin receptor; [24]): > 1000 fold
IC50 (Insulin receptor; read-out: OXA-11 IC50 (nM), Insulin receptor, cellular mechanistic, cell lysates): > 10000 nM
Fold selectivity for FAK over RSK1/2 (RSK1/2; cell lysates): 26×
selectivity for FAK over RSK1/2 (RSK1/2; [24]): 26 fold
IC50 (RSK1/2; read-out: OXA-11 IC50 (nM), RSK1/2, cellular mechanistic, cell lysates): 260 nM
IC50 (FAK [21]): 0.0012 nM

N.N.[Cl][Pt][Cl] [cisplatin]
effect on pFAK [Y397] in TOV21G-cell tumors (TOV21G tumors [22]): increased pFAK [Y397]
